MEKK2mut PB1 HTS = signal of MEK5 binding to mutant human MEKK2 PB1 domain. bead flow cytometry, Alexa488-MEK5 binding to MEKK2 mutant. percent response, % at 10 µM. actives 0.35% (n = 290,000). AID 1530; in the data active = percent response above about 24%, passing the limit was not always enough
MEKK2 WT-MEK5 = raises or lowers MEK5 binding to wildtype human MEKK2 PB1 domain | Q9Y2U5 | bead flow cytometry, Alexa488-MEK5 binding to MEKK2 WT; actives lie on both sides | binding response (% of control), % at 10 µM | actives 1.1% (n = 290,000) | AID 1531; in the data active = binding response below about 67% or above about 130%
NS3 helicase inh = blocks Hepatitis C virus NS3 helicase unwinding | actives 0.56% (n = 290,000) | inhibition, % at 10.9 µM | NS3 helicase DNA unwinding, Cy5 molecular beacon fluorescence;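 active = inhibition above the mean of all tested compounds plus 3 SD, set per campaign, cut at about 35% in these data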
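Material: hepatitis C virus NS3 helicase domain fragment enzyme; measured by: Cy5 fluorescence, 0 and 60 min reads; control set: DMSO and thioflavine S; incubation: 60 min unwinding reaction at 25 °C after ATP addition; read-out basis: % inhibition from 60/0 min fluorescence ratio, DMSO 0%, thioflavine S 100%; repeats: singlicate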
T cruzi repl = blocks replication of Trypanosoma cruzi. T. cruzi beta-gal in NIH3T3, luminescence, 90 h. inhibition, % (concentration not given with the values). actives 1.4% (n = 300,000). AID 1885;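 active = mean inhibition across valid replicates above about 55%, limit read from the data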;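 also: signal also drops with host cell toxicity which is not excluded here; higher percent means less beta-gal luminescence so fewer parasites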
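Read-out: Parasite load inhibition, % | Test system: Mouse NIH/3T3 fibroblasts infected with β-gal-expressing T. cruzi Tulahuen C4 | Amount: 5,000 cells/well | Medium: DMEM, 2% fetal bovine serum | Signal: GalScreen β-gal luminescence, detergent lysis, 60 min | Timing: 3 h attach, ≥90 h co-culture | Also added: Tulahuen C4 trypomastigotes, 5000/well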
MEKK3 PB1 HTS = modulators (inhibitors or enhancers) of MEK5 binding to human MEKK3 PB1 domain; Q99759; bead-based flow cytometry, Alexa488-MEK5 binding to MEKK3; actives lie on both sides; 0 = blocked by unlabeled MEK5, 100 = vehicle; binding response (% of control), % at 10 µM; AID 1529; actives 1.4% (n = 290,000);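 active = binding response more than 3 SD above or below the average of its plate-row segment, actives on both sides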;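 also: Alexa488 bead fluorescence after subtracting the streptavidin-only scavenger bead signal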
Target sequence (Q99759 whole entry, looked up, the tested form may be a part): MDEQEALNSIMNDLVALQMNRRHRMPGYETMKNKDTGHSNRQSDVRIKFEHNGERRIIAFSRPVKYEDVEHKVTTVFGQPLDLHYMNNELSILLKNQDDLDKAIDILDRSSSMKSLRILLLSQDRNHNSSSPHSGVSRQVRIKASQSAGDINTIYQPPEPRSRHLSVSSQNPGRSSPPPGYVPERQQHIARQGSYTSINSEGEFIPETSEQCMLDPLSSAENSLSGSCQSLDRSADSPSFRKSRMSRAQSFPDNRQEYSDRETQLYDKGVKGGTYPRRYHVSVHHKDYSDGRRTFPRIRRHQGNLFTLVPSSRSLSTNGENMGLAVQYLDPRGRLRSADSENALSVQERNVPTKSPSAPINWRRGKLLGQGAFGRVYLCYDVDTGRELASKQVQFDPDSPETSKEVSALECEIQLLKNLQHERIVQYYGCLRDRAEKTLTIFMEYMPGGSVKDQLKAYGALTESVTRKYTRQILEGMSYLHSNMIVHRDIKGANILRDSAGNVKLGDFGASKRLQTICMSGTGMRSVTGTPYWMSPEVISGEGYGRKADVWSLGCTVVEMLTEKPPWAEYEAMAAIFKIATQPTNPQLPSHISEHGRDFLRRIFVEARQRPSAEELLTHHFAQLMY
FID counter = fluorescent intercalator displacement, NS3 helicase counter-screen; DNA fluorescent intercalator displacement, fluorescence; inhibition, % at 7.9 µM; actives 0.17% (n = 290,000); AID 1845; in the data active = inhibition above about 37%;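 also: higher means more ethidium bromide displaced from hairpin DNA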
Large screens that a line does not name were inactive; ! = not confirmed by another sample; [ ] = remark or other dose. Only some compounds are listed: those with a hit (about 4.1% of all), similar ones and a draw of the others.

CCc1ccc(CN(C)CCc2ccccn2)cc1	T cruzi repl 63
COc1ccc(NCc2ccc(OC)c(Cn3ccnc3)c2)c(OC)c1	T cruzi repl 56
O=C(CSc1nnc(-c2ccco2)n1Cc1ccccc1)c1ccccc1	none
Cc1ccc(-n2nc3c(c2NC(=O)c2ccc4c(c2)OCO4)CS(=O)(=O)C3)cc1	MEKK2 WT-MEK5 0.0[inhibitor], MEKK3 PB1 HTS 2.0[inhibitor]
CCOc1ccccc1NC(=O)Cn1c(C)cc(COC)c(C#N)c1=O	none
CC(=O)Nc1ccccc1N(CC(O)Cn1c2ccccc2c2ccccc21)S(=O)(=O)c1ccc(C)cc1 (configuration not stated)	MEKK3 PB1 HTS 138
CCOc1ccccc1CNC(=O)C1CCCN(c2nc3ccccc3o2)C1 (configuration not stated)	MEKK3 PB1 HTS 68.0[inhibitor] (no result: T cruzi repl)
COc1ccccc1OCC(=O)NCCSCc1cccc(Cl)c1	none
Cc1ccc(NP(=O)(c2ccc(N(C)C)cc2NC(=O)c2cccs2)N2CCOCC2)cc1 (configuration not stated)	T cruzi repl 57
CC(=O)N1CC2(C)CN(C(C)=O)CC(C)(C1)C2	none
COc1cc(C(=O)Nc2ccc3nc(N4CCN(C)CC4)cc(C)c3c2)cc(OC)c1OC	none
CCC(=O)Nc1ccc(C(=O)N/N=C/c2c(C)[nH]c3ccccc23)cc1	MEKK2 WT-MEK5 35
CCc1ccc(-n2nnnc2SCC(=O)Nc2ccc(NC(C)=O)cc2)cc1	T cruzi repl 55.0
COc1ccc(NC(=O)c2sccc2SCc2cccc(C(F)(F)F)c2)cc1	T cruzi repl 69
Cc1ccnc(NS(=O)(=O)c2ccc(NC(=O)c3snnc3C)cc2)n1	none
O=C(NC1CCCC1)C(c1ccc(O)cc1)N(CC1CCCO1)C(=O)C1COc2ccccc2O1 (configuration not stated)	none
COc1ccc(C2/C(=C(/O)c3ccc(C)cc3)C(=O)C(=O)N2CCCN2CCOCC2)cc1 (configuration not stated)	none
CN1CCN(NC(=O)Nc2cccc(Cl)c2Cl)CC1	T cruzi repl 56.7
COc1ccc(C(=O)C2CCCN(Cc3ccc4nonc4c3)C2)c(OC)c1 (configuration not stated)	T cruzi repl 69.7
O=C1S/C(=C\c2ccccc2)C(=O)N1CC(O)Cn1c2ccccc2c2ccccc21 (configuration not stated)	T cruzi repl 58
CCN(C(=O)CN1C(=O)S/C(=C\c2cccc(OC)c2)C1=O)C1CCS(=O)(=O)C1 (configuration not stated)	none
CCOC(=O)c1ccc(N2CCN(c3ccccc3F)CC2)c(NC(=O)Nc2cccc(OC)c2)c1	T cruzi repl 70
CC(=O)c1cc2c(cc1NS(=O)(=O)c1ccccc1)OCO2	none
CCCCCC(=O)Nc1cccc(C2=NOC3(C2)C[C@@H](C(N)=O)N(C(=O)c2ccc(Cl)cc2)C3)c1 (some centres not stated)	T cruzi repl 60.1 (no result: NS3 helicase inh, FID counter)
COc1ccc(OC)c(-c2nc(CN3CCCCC3c3cccnc3)c(C)o2)c1 (configuration not stated)	T cruzi repl 59.4
CC(C)(C)c1ccc(OCCCCCCN2CCNCC2)cc1	none (no result: MEKK2mut PB1 HTS, MEKK2 WT-MEK5, NS3 helicase inh, MEKK3 PB1 HTS, FID counter)
Cc1ccc(C)c(S(=O)(=O)N=Nc2c(O)[nH]c3ccccc23)c1	none
CCNC(=S)N/N=C/c1cccc(OCc2c(F)cccc2Cl)c1	T cruzi repl 59
COCCNC(=O)Cn1cc(S(=O)(=O)N2CCN(c3ccccc3F)CC2)c2ccccc2c1=O	none
CCn1ncc(CN2CCCC(C(=O)c3cccc(OC(C)C)c3)C2)c1C (configuration not stated)	T cruzi repl 64.9
COc1cc(NC(=O)c2cc3ccccc3cc2O)c(OC)cc1Cl	none
CC(C)CCNC(=O)C(CC(C)C)N(Cc1ccc2c(c1)OCO2)C(=O)c1snc(C(N)=O)c1N (configuration not stated)	none
COc1ccc(NC(C)=O)cc1S(=O)(=O)NC1CCSc2ccccc21 (configuration not stated)	none
O=C(CNc1ccccc1OC(F)F)N1CCc2ccccc21	none
C=CCOc1ccc(/C=N\NC(N)=S)cc1	T cruzi repl 64
NC(=O)c1[nH]cnc1N	T cruzi repl 58!
CCOc1ncccc1C(=O)NC(C)CCc1ccccc1 (configuration not stated)	none
CC(C)Oc1cccc(C(=O)C2CCCN(Cc3cnc(N4CCOCC4)s3)C2)c1 (configuration not stated)	T cruzi repl 58.8
CC(C)NC(=O)C(C)Oc1ccc(S(=O)(=O)NCc2ccc3c(c2)OCO3)cc1 (configuration not stated)	none
O=c1cc(C(Cl)(Cl)Cl)oc2c1ccc1ccccc12	T cruzi repl 69
COc1ccccc1N1CCN(CCCNC(=O)C2CCCN(c3ncnc4c3nc3n4CCCCC3)C2)CC1 (configuration not stated)	MEKK2 WT-MEK5 136
CC[n+]1c(C=C2C=C(C)OC(C)=C2)sc2ccccc21	T cruzi repl 73
CN1CCN(C(CNC(=O)C(=O)Nc2ccc3c(c2)OCCO3)c2ccc(F)cc2)CC1 (configuration not stated)	T cruzi repl 62 (no result: MEKK2mut PB1 HTS, MEKK2 WT-MEK5, NS3 helicase inh, MEKK3 PB1 HTS, FID counter)
Cc1ccc2sc(N(CCCN(C)C)C(=O)CCS(=O)(=O)c3ccccc3)nc2c1C	MEKK2 WT-MEK5 151, T cruzi repl 63, FID counter 41
COC(=O)CCC(=O)OC1(C)C(=O)C2=CN(c3ccc(OC)cc3)C(c3ccc(OC)cc3)=CC2=C(Br)C1=O (configuration not stated)	MEKK2 WT-MEK5 -6.0 (no result: NS3 helicase inh, FID counter)
Cc1c(C)c(C)c2[nH]c(-c3ccc4c(c3)OCO4)nc2c1C	T cruzi repl 58.2
COc1ccc2cc(/C(C)=N/NC(=S)Nc3cc(S(=O)(=O)N4CCOCC4)ccc3N3CCOCC3)ccc2c1	T cruzi repl 69
CCC(CC)NC(=O)Nc1ccccc1C(F)(F)F	none
Cc1ccc(Cn2ncc3c(N4CCN(c5ccccc5C)CC4)ncnc32)cc1	T cruzi repl 59.4
COc1ccc(CCN(C)C(=O)c2c(C)nn(CC(C)C)c2Cl)cc1OC	MEKK2 WT-MEK5 44[inhibitor], MEKK3 PB1 HTS 55[inhibitor]
Cc1ccc(C(=O)N/C(=C\c2cn(C)c3ccccc23)C(=O)NCCN2CCOCC2)cc1	none
Cc1cc(NC(=O)Nc2cc(Cl)sc2Cl)no1	none
Cc1ccc(Cn2ccc(-c3cnc(-c4ccccc4)s3)n2)cc1	none
Cc1ccc2c(c1)C(c1ccccc1)N(C(=O)c1ccc(Br)cc1)CC(=O)N2 (configuration not stated)	none
O=C(O)c1ccc2c(c1)C1C=CCC1C(c1cc3c(cc1Br)OCO3)N2 (configuration not stated)	none

Screens as filed in PubChem BioAssay.
